For series [1], the system named is Rattus norvegicus. Nature of the series: Antiinflammatory activity against carrageenan-induced paw edema in Wistar rat at 6.25 mg/kg, po dose administered 1 hr before carrageenan challenge assessed after 3 hrs. The class given is functional. The method, boiled down: (§1)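 Wistar rats (250–300 g, either sex), fasted overnight, dosed by oral gavage with the compound suspended in 0.5% methylcellulose. Controls received vehicle alone, with 8–10 animals per group. Dosing started at 100 mg/kg and was halved stepwise. Carrageenan (1%, 0.1 mL) was injected subplantar 1 h post-dose. Paw volume was measured by plethysmometer immediately and at 3 h, and % inhibition of swelling was calculated versus controls (Student's t-test).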
(In general: In the carrageenan paw model, swelling and tenderness develop within hours.)

Series [2] deals with Mus musculus. Put plainly: Antinociceptive activity in Swiss mouse assessed as inhibition of acetic acid-induced writhing response at 25 mg/kg, po dose administered 1 hr before acetic acid challenge measured for 30 mins. The class given is functional. The method, boiled down:
(§2)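 Swiss mice (25–35 g, either sex), fasted overnight, received compound orally in 0.5% methylcellulose or vehicle, with 8–10 per group. Testing started at 100 mg/kg with successive twofold dose reductions. Writhes were counted for 30 min after acetic acid injection. Percent inhibition of the writhing response was calculated versus vehicle controls (Student's t-test).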

In series [3] the test system is Mus musculus. Nature of the series: Sedative activity in Swiss mouse assessed as inhibition on spontaneous locomotor activity at 12.5 mg/kg, po dose measured for every 5 mins during 60 to 90 mins. The class given is ADME, organism-based. On the set-up: dose 12.5 mg/kg, route oral. The method, boiled down:
(§3)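 Fasted Swiss mice (25–35 g, either sex) were given compound orally in 0.5% methylcellulose or vehicle. Each mouse was placed alone in a photobeam-type activity cage, with counts recorded every 5 min for 90 min. Pulses from the final 30 min were scored, with testing run 9:00–13:00. Percent inhibition was calculated versus controls (Student's t-test).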

Series [4] deals with Rattus norvegicus. Put plainly: Antiinflammatory activity against carrageenan-induced paw edema in Wistar rat at 50 mg/kg, po dose administered 1 hr before carrageenan challenge assessed after 3 hrs. The class given is functional. The method, boiled down: as §1
Series [5] deals with Mus musculus. Put plainly: Sedative activity in Swiss mouse assessed as inhibition on spontaneous locomotor activity at 6.25 mg/kg, po measured for every 5 mins during 60 to 90 mins. The class given is ADME, organism-based. On the set-up: dose 6.25 mg/kg, route oral. The method, boiled down:
as §3

For series [6], the system named is Mus musculus. Nature of the series: Sedative activity in Swiss mouse assessed as inhibition on spontaneous locomotor activity at 25 mg/kg, po measured for every 5 mins during 60 to 90 mins. The class given is functional, organism-based. Also on record: dose 25 mg/kg, route oral. The method, boiled down: as §3
For series [7], the system named is Mus musculus. Nature of the series: Antinociceptive activity in Swiss mouse assessed as inhibition of acetic acid-induced writhing response at 3.12 mg/kg, po dose administered 1 hr before acetic acid challenge measured for 30 mins. It is filed as functional. On the technique in general: In writhing tests, fewer writhes than in controls are read as antinociception.

Series [8] relates to Mus musculus. Nature of the series: Antinociceptive activity in Swiss mouse assessed as inhibition of acetic acid-induced writhing response at 100 mg/kg, po dose administered 1 hr before acetic acid challenge measured for 30 mins. It is filed as functional. The method, boiled down:
as §2

Series [9] relates to Rattus norvegicus. Put plainly: Antiinflammatory activity against carrageenan-induced paw edema in Wistar rat at 100 mg/kg, po dose administered 1 hr before carrageenan challenge assessed after 3 hrs. It is filed as functional. The method, boiled down: as §1
The test system of series [10] is Mus musculus. Put plainly: Sedative activity in Swiss mouse assessed as inhibition of spontaneous locomotor activity at 100 mg/kg, po dose measured for every 5 mins during 60 to 90 mins. On the set-up: dose 100 mg/kg, route oral. The class given is organism-based. The method, boiled down: as §3
Series [11] has as its system Mus musculus. Nature of the series: Antinociceptive activity in Swiss mouse assessed as inhibition of acetic acid-induced writhing response at 6.25 mg/kg, po dose administered 1 hr before acetic acid challenge measured for 30 mins. It is filed as functional. The method, boiled down: as §2
In series [12] the test system is Rattus norvegicus. Put plainly: Antiinflammatory activity against carrageenan-induced paw edema in Wistar rat at 12.5 mg/kg, po dose administered 1 hr before carrageenan challenge assessed after 3 hrs. The class given is functional. The method, boiled down:
as §1

The test system of series [13] is Mus musculus. Put plainly: Antinociceptive activity in Swiss mouse assessed as inhibition of acetic acid-induced writhing response at 12.5 mg/kg, po dose administered 1 hr before acetic acid challenge measured for 30 mins. The class given is functional. The method, boiled down: as §2
Series [14] concerns Mus musculus. Put plainly: Antinociceptive activity in Swiss mouse assessed as inhibition of acetic acid-induced writhing response at 50 mg/kg, po dose administered 1 hr before acetic acid challenge measured for 30 mins. It is filed as functional. The method, boiled down: as §2
Series [15] relates to Rattus norvegicus. Put plainly: Antiinflammatory activity against carrageenan-induced paw edema in Wistar rat at 25 mg/kg, po dose administered 1 hr before carrageenan challenge assessed after 3 hrs. The class given is functional. The method, boiled down:
as §1

Series [16] deals with Mus musculus. Put plainly: Antinociceptive activity in Swiss mouse assessed as inhibition of acetic acid-induced writhing response at 1.6 mg/kg, po dose administered 1 hr before acetic acid challenge measured for 30 mins. It is filed as functional.
In series [17] the test system is Mus musculus. Put plainly: Antinociceptive activity in Swiss mouse assessed as inhibition of acetic acid-induced writhing response at 200 mg/kg, po dose administered 1 hr before acetic acid challenge measured for 30 mins. The class given is functional.
Series [18] relates to Rattus norvegicus. Put plainly: Antiinflammatory activity against carrageenan-induced paw edema in Wistar rat at 200 mg/kg, po dose administered 1 hr before carrageenan challenge assessed after 3 hrs. The class given is functional.
Series [19] has as its system Mus musculus. Put plainly: Antinociceptive activity in Swiss mouse assessed as inhibition of acetic acid-induced writhing response at 0.8 mg/kg, po dose administered 1 hr before acetic acid challenge measured for 30 mins. The class given is functional.
Series [20] has as its system Rattus norvegicus. Put plainly: Acute gastrolesivity in Wistar rat assessed as appearance of gastric lesions at 200 mg/kg, po after 5 hrs. The class given is toxicity, organism-based, Stomach. On the set-up: dose 200 mg/kg, route oral. As to conditions: in vivo. The method, boiled down: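 Wistar rats (250–300 g, either sex), fasted overnight, given the compound orally at 200 mg kg-1 as a suspension in 0.5% methylcellulose by gavage (1 mL/100 g); 8 rats per compound. Stomachs were fixed in 2% formalin, opened along the greater curvature, and examined under a stereomicroscope by a blinded observer. The result is the number of rats with gastric damage over the number treated.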

In series [21] the test system is Rattus norvegicus. Nature of the series: Antiinflammatory activity against carrageenan-induced paw edema in Wistar rat at 3.12 mg/kg, po dose administered 1 hr before carrageenan challenge assessed after 3 hrs. It is filed as functional.
For series [22], the species on record is Mus musculus. Nature of the series: animal or person. The following applies: Swiss, po, read-out: INH.
For series [23], the system named is Rattus norvegicus. Put plainly: Antiinflammatory activity against carrageenan-induced paw edema in Wistar rat at 10 mg/kg, po dose administered 1 hr before carrageenan challenge assessed after 3 hrs. It is filed as functional.

The structures appear in SMILES notation.

As to `CCC(CC)Nc1c(C(=O)N(CC)CC)c2nnc(C(C)C)n2c2ncccc12`, the inhibition in vivo at 6.25 mg/kg in the series on Rattus norvegicus [1] is 11%; in the series with Mus musculus [11] it was 36%. The results for the inhibition in vivo at 25 mg/kg in the series with Mus musculus [2] and in the series with Rattus norvegicus [15] were 58% and 47%, respectively. Also, in the series on Mus musculus [3], the inhibition (as a rule, the share of the control response that was lost under treatment) at 12.5 mg/kg amounted to 92%. In addition, the inhibition in vivo at 50 mg/kg in the series on Rattus norvegicus [4] came to 47%; with Mus musculus [14], 75%. Moreover, the inhibition at 6.25 mg/kg in the series on Mus musculus [5] came out at 81%. The inhibition at 25 mg/kg in the series with Mus musculus [6] was 70%. In addition, the inhibition in vivo at 3.12 mg/kg with Mus musculus [7] is 18%. For the same molecule, the inhibition in vivo at 100 mg/kg in the series with Mus musculus [8] stood at 91%; in the series with Rattus norvegicus [9], 50%. Also, the inhibition at 100 mg/kg in the series with Mus musculus [10] was found to be 97%. In addition, the results for the inhibition in vivo at 12.5 mg/kg in the series with Rattus norvegicus [12] and in the series with Mus musculus [13] were 45% and 49%, respectively.
Consider `CCN(CC)C(=O)c1c(N2CCN(C)CC2)c2cccnc2n2c(C(C)C)nnc12`, for which the inhibition in vivo at 25 mg/kg in the series with Mus musculus [2] was found to be 90%. In the series on Mus musculus [3], the inhibition at 12.5 mg/kg amounted to 74%. Besides, the inhibition at 6.25 mg/kg with Mus musculus [5] was found to be 19%. The inhibition in vivo at 1.6 mg/kg in the series with Mus musculus [16] was found to be 39%. Further, in the series with Mus musculus [6], the inhibition at 25 mg/kg worked out at 99%. The inhibition in vivo at 200 mg/kg amounted to 86% with Mus musculus [17] and 34% in the series with Rattus norvegicus [18]. The inhibition in vivo at 3.12 mg/kg in the series with Mus musculus [7] came to 85%. Moreover, the inhibition in vivo at 100 mg/kg is 88% in the series with Mus musculus [8] and 23% in the series on Rattus norvegicus [9]. The inhibition at 100 mg/kg with Mus musculus [10] came out at 94%. For the same molecule, the inhibition in vivo at 6.25 mg/kg in the series on Mus musculus [11] was 83%. In the series with Mus musculus [19], the inhibition in vivo at 0.8 mg/kg came to 3%. Also, in the series on Mus musculus [13], the inhibition in vivo at 12.5 mg/kg is 92%. The Activity result in the series with Rattus norvegicus [20] is “Non-toxic”. Moreover, in the series with Mus musculus [14], the inhibition in vivo at 50 mg/kg is 85%.
As for `CCNc1c(C(=O)N(CC)CC)c2nnc(C(C)C)n2c2ncccc12`, the inhibition in vivo at 6.25 mg/kg in the series on Rattus norvegicus [1] was found to be 33%. For the same molecule, the inhibition in vivo at 3.12 mg/kg in the series with Rattus norvegicus [21] worked out at 9%. Further, the results for the inhibition in vivo at 50 mg/kg with Rattus norvegicus [4] and in the series on Mus musculus [14] were 63% and 20%, respectively. In addition, the values for the inhibition in vivo at 200 mg/kg in the series on Mus musculus [17] and in the series with Rattus norvegicus [18] were 100% and 65%, respectively. Further, the inhibition in vivo at 100 mg/kg worked out at 100% in the series on Mus musculus [8] and 63% with Rattus norvegicus [9]. Further, the inhibition at 100 mg/kg in the series on Mus musculus [10] is 13%. In the series with Rattus norvegicus [12], this molecule yielded an inhibition in vivo at 12.5 mg/kg of 35%. The Activity result in the series with Rattus norvegicus [20] is listed as “Non-toxic”. The molecule also gave an inhibition in vivo at 25 mg/kg in the series with Rattus norvegicus [15] of 61%.
Consider `COc1ccc2c(c1)c(CC(=O)O)c(C)n2C(=O)c1ccc(Cl)cc1` [INDOMETHACIN], for which the results for the inhibition in vivo at 10 mg/kg in the series filed under Mus musculus [22] and with Rattus norvegicus [23] were 84% and 51%, respectively.
